Values belong to the compound of their own block, whether it stands above or below them.
Legend:
[1] = Bench-top stability in mouse plasma and tissue homogenates at 25°C; format: in vitro ADME; settings: plasma and most tissue homogenates except for liver
tumor growth = settings: 40 mg/kg intraperitoneal; ref: our previous studies; cited from earlier work
[2] = Homogenization stability in mouse tissues; format: in vitro ADME; settings: homogenized
Method in brief: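 Compound at 324 and 3240 ng/mL injected into equal weights of blank mouse tissue, kept inside the organ. Tissue homogenized in two volumes (v/w) PBS on ice, extracted at once by methanol precipitation and analysed immediately. Analysis by C18 HPLC-DAD at 295 nm. Recovery given as percent of initial concentration.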

Freeze–thaw stability = format: in vitro ADME
Method in brief: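 Samples at 324 and 3240 ng/mL, run in triplicate. Each cycle was 24 h at −20°C, then unassisted thawing at room temperature, then refreezing; three cycles in total. Samples then extracted with methanol (0.04% formic acid) on ice and analysed by reversed-phase HPLC-DAD at 295 nm. Final concentration expressed as percent of initial.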

[3] = Short- and long-term stability in mouse plasma; format: in vitro ADME; settings: for compound remaining intact in mouse plasma: 4°C
Method in brief: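 Mouse plasma spiked at 324 and 3240 ng/mL, analysed in duplicate. Short-term storage at 37°C (2, 4, 6, 8, 12, 24 h) or 4°C (4, 8, 12, 24 h); long-term storage at −80°C for 2–8 weeks. Samples then methanol-extracted and analysed by HPLC-DAD. Results given as percent of freshly prepared samples.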

pancreatic cancer cells = settings: ref: our previous studies; cited from earlier work
mouse plasma proteins = test: Plasma protein binding by micro-ultrafiltration; format: in vitro ADME; settings: 37°C, 1 h
Method in brief: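 Mouse plasma spiked at 324 and 3240 ng/mL and held at 37°C for 1 h; PBS used as control matrix. Micro-ultrafiltration by centrifugation at 2000g until dry. Filtrate (free, F) and unfiltered solution (total, T) each assayed in triplicate by HPLC, and filter-bound amount (X) also measured. Percent bound = [(T−F−X)/T]×100.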

[4] = Stock solution stability at room temperature; format: physicochemical; settings: room temperature (25°C), 24 h; 324 and 3240 ng/mL
Method in brief: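 Stock solutions of analyte and internal standard, at 324 and 3240 ng/mL, tested fresh and after storage at 25°C. Tested at 6, 12 and 24 h after preparation, using the same extraction and C18 HPLC-DAD (295 nm) procedure.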

[5] = format: in vivo, female nu/nu mice
Method in brief: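 Nude mice carrying subcutaneous MIAPaCa-2 xenografts (1 × 10^7 cells, left inguinal) were dosed once with 40 mg/kg i.p. when tumours reached 100 mg, n=3 per group. Vehicle was PEG400–EtOH–saline (57.1:14.3:28.6). Retro-orbital plasma and necropsy tissues taken at 0–24 h. Urine and feces collected over 24 h in metabolic cages. Tissues homogenized in PBS, methanol-extracted and measured by HPLC-DAD.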

[6] = tested on: hepatic microsomal S9 fractions from CD2F1 mice; test: S9 metabolism in vitro; format: in vitro ADME; settings: mouse S9, 60 min incubation, 37°C
Method in brief: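 Hepatic S9 fraction from CD2F1 mice, containing phase I and II enzymes and cofactors, incubated with compound. Compound added as a 3240 ng/mL DMSO solution (not final concentration) into cold 100 mM Tris, pH 7.4. Duplicate portions taken at 0, 15, 30, 45 and 60 min and analysed for intact compound by HPLC, against a no-S9 control.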

[7] = Nonspecific binding to container surface; format: physicochemical, mouse
Method in brief: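 Sequential transfer test. Plasma or tissue homogenate spiked at 324 or 3240 ng/mL was poured, without a pipette, through four identical clean tubes in turn. Solution stood 5–20 min at room temperature in each donor tube for adsorption. 100 μL taken from each tube and measured by the same extraction and HPLC-DAD method.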

[8] = female, nu/nu, mouse, plasma, intraperitoneal, 40 mg/kg

bench-top stability [1]: relatively stable
recovery at 324 ng/mL ([2]; blank brain tissue): 91.3 ± 0.98%
recovery at 3240 ng/mL ([2]; blank brain tissue): 101 ± 1.45%
recovery at 324 ng/mL ([2]; blank heart tissue): 81.8 ± 4.47%
recovery at 3240 ng/mL ([2]; blank heart tissue): 86.6 ± 1.39%
recovery at 324 ng/mL ([2]; blank kidney tissue): 82.5 ± 2.6%
recovery at 3240 ng/mL ([2]; blank kidney tissue): 87.8 ± 1.36%
recovery at 324 ng/mL ([2]; blank liver tissue): 86.7 ± 1.36%
recovery at 3240 ng/mL ([2]; blank liver tissue): 89.22 ± 0.77%
recovery at 324 ng/mL ([2]; blank lung tissue): 89 ± 1.57%
recovery at 3240 ng/mL ([2]; blank lung tissue): 93.3 ± 1.02%
recovery at 324 ng/mL ([2]; blank muscle tissue): 97.18 ± 0.9%
recovery at 3240 ng/mL ([2]; blank muscle tissue): 97.5 ± 1.47%
recovery at 324 ng/mL ([2]; blank spleen tissue): 93 ± 5.2%
recovery at 3240 ng/mL ([2]; blank spleen tissue): 99.7 ± 1.15%
recovery at 324 ng/mL ([2]; blank tumor tissue): 99.61 ± 0.79%
recovery at 3240 ng/mL ([2]; blank tumor tissue): 99.12 ± 0.19%
percentage of remaining concentration after three freeze–thaw cycles (Freeze–thaw stability; 324 ng/mL): 98.24 ± 0.69%
percentage of remaining concentration after three freeze–thaw cycles (Freeze–thaw stability; 3240 ng/mL): 97.44 ± 1.53%
compound remaining intact in mouse plasma ([3]; 24 h, 324 ng/mL): 95.9%
compound remaining intact in mouse plasma ([3]; 24 h, 3240 ng/mL): 94.3%
compound remaining in mouse plasma ([3]; 37°C, 24 h, both 324 and 3240 ng/mL): more than 77%
compound remaining in mouse plasma ([3]; −80°C, 8 weeks, 324 ng/mL): 95.7%
compound remaining in mouse plasma ([3]; −80°C, 8 weeks, 3240 ng/mL): 98.7%
bound to proteins in mouse plasma (mouse plasma proteins; 324 ng/mL): 57.23%
bound to proteins in mouse plasma (mouse plasma proteins; 3240 ng/mL): 62.61%
stock solution stability [4]: unchanged
concentration in plasma ([5]; 40 mg/kg i.p. single dose, 6 h): undetectable
detection in tumor tissue ([5]; 40 mg/kg i.p., 24 h after administration, low concentrations): could be detected
excretion of parent compound in urine and feces ([5]; 40 mg/kg i.p., 24 h collection, data not shown): minimally excreted
half-life in plasma ([5]; 40 mg/kg i.p., tumor-bearing nude mice): short half-life
concentration at 10 min [5, 8]: ~3000 ng/mL
concentration at 4 h [5, 8]: 200 ng/mL
compound metabolized by phase II components [6]: 18.8%
Recovery (%) ± SD (%), nonspecific binding ([7]; Brain, 324 ng/mL): 96.29 ± 2.54%
Recovery (%) ± SD (%), nonspecific binding ([7]; Brain, 3240 ng/mL): 100.58 ± 0.81%
Recovery (%) ± SD (%), nonspecific binding ([7]; Heart, 324 ng/mL): 100.41 ± 0.27%
Recovery (%) ± SD (%), nonspecific binding ([7]; Heart, 3240 ng/mL): 98.82 ± 0.38%
Recovery (%) ± SD (%), nonspecific binding ([7]; Kidney, 324 ng/mL): 99.88 ± 3.11%
Recovery (%) ± SD (%), nonspecific binding ([7]; Kidney, 3240 ng/mL): 97.13 ± 1.04%
Recovery (%) ± SD (%), nonspecific binding ([7]; Liver, 324 ng/mL): 104.91 ± 6.65%
Recovery (%) ± SD (%), nonspecific binding ([7]; Liver, 3240 ng/mL): 99.69 ± 1.38%
Recovery (%) ± SD (%), nonspecific binding ([7]; Lungs, 324 ng/mL): 96.64 ± 2.24%
Recovery (%) ± SD (%), nonspecific binding ([7]; Lungs, 3240 ng/mL): 99.99 ± 0.21%
Recovery (%) ± SD (%), nonspecific binding ([7]; Muscle, 324 ng/mL): 101.12 ± 2.33%
Recovery (%) ± SD (%), nonspecific binding ([7]; Muscle, 3240 ng/mL): 99.19 ± 1.01%
Recovery (%) ± SD (%), nonspecific binding ([7]; Plasma, 324 ng/mL): 98.95 ± 1.49%
Recovery (%) ± SD (%), nonspecific binding ([7]; Plasma, 3240 ng/mL): 100.49 ± 0.04%
Recovery (%) ± SD (%), nonspecific binding ([7]; Spleen, 324 ng/mL): 99.54 ± 2.10%
Recovery (%) ± SD (%), nonspecific binding ([7]; Spleen, 3240 ng/mL): 99.99 ± 0.22%
Recovery (%) ± SD (%), nonspecific binding ([7]; Tumor, 324 ng/mL): 96.84 ± 2.30%
Recovery (%) ± SD (%), nonspecific binding ([7]; Tumor, 3240 ng/mL): 99.20 ± 0.57%
Structure (SMILES): COc1ccc2[nH]c3c(-c4cccc5ccccc45)nccc3c2c1 [SP-141, 6-methoxy-1-(naphthalen-1-yl)-9H-pyrido[3,4-b]indole]
effect on tumor growth in vivo (tumor growth): suppresses the tumor growth
host toxicity in vivo (tumor growth): no significant host toxicity
effective level against pancreatic cancer cells in vitro (pancreatic cancer cells): submicromolar
order of highest overall concentrations in tissues ([5]; 40 mg/kg i.p. single dose): spleen > lungs > liver > kidney > brain > tumor > muscle > heart

stock solution stability [4]: unchanged
Structure (SMILES): COc1ccc2c(c1)[nH]c1c(-c3ccc4ccccc4c3)nccc12 [SP-157, 7-methoxy-1-(naphthalen-2-yl)-9H-pyrido[3,4-b]indole, reference compound]

Source: article PMC4710169 (Biomedical chromatography : BMC, 2014)
